TRPC4 block – TRPC4 (mouse) channel inhibition. Q9QUQ5. HEK293 TRPC4beta/mu-opioid, DAMGO-evoked Fluo4 calcium flux; active compounds read low. B-score at 10 µM. 300,000 tested, 0.39% active;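 active = B-score over 3 SD under the library average, no early fluorescence shift, positive overall ratio signal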
Target sequence (Q9QUQ5 whole entry, looked up): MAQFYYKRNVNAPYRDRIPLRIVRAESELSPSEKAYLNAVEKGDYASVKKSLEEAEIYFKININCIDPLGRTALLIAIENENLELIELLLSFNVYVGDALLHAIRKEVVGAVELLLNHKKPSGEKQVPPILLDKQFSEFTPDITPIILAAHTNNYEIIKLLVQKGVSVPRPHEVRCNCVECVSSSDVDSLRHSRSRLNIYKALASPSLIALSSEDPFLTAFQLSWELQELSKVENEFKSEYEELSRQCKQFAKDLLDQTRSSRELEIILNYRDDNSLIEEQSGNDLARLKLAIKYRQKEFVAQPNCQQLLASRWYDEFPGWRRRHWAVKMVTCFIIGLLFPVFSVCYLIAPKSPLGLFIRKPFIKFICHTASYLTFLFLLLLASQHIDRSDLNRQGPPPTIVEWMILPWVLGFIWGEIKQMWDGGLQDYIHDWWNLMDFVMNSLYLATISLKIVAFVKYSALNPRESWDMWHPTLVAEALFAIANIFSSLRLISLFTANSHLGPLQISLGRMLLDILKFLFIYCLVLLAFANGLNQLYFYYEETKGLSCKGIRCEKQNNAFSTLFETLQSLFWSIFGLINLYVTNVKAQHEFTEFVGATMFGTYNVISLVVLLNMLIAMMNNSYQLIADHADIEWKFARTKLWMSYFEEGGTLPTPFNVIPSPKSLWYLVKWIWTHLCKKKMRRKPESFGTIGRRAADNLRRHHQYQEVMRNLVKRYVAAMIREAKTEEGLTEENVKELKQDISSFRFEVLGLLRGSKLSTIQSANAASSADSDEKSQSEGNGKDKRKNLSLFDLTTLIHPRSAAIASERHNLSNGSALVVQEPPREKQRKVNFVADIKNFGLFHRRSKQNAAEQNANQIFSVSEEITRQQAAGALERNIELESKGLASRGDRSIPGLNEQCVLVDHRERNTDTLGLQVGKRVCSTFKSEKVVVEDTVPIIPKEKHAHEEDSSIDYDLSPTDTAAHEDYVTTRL
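Test system – stable TRPC4beta/mu-opioid receptor HEK293 cells · Probe or stimulus – DAMGO, a submaximal dose followed by a maximal one · Dosing – one concentration per compound · Signal – Fluo4 calcium fluorescence by kinetic imaging, 5 s 1 Hz baseline · Evaluation – per-well B score of integrated baseline-normalized Fluo4 ratio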
TRPC6 act – activators of mouse TRPC6 channel; 310,000 tested, 0.13% active; B-score at 10 µM; HEK293-TRPC6 membrane potential dye fluorescence; active compounds read high; Q61143;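 active = B-score of the integrated fluorescence ratio above library mean plus 3 SD, and starting fluorescence ratio within library mean plus 5 SD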;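 note: higher score means more depolarization so channel activation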
TRPC4 PAM – allosteric potentiators of mouse TRPC4 channel. Q9QUQ5. HEK293 TRPC4beta/mu-opioid, DAMGO EC20, Fluo-4 Ca2+ flux; active compounds read high. B-score at 10 µM. 310,000 tested, 0.42% active. AID 2227;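 active = B-score of calcium response area above 5 SD of library B-scores, with initial fluorescence ratio within 5 SD of library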;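 note: B-score of integrated fluorescence ratio over time as area under calcium response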
TRPC4 agonist – activators of mouse TRPC4 channel | 310,000 tested, 0.49% active | B-score at 10 µM | AID 2237 | Q9QUQ5 | HEK293 TRPC4beta/mu-opioid, Fluo4 calcium fluorescence; active compounds read high;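 active = B-score above 5 SD of library B-scores, and initial fluorescence ratio not above library mean plus 5 SD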;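 note: positive B-score marks a calcium rise read as TRPC4 activation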
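Material: TRPC4beta and mu-opioid receptor HEK293 stable cells | Incubation: 45 min room-temperature Fluo4 loading, 110 s read | Detection: Kinetic Fluo4 calcium fluorescence | Measure: Integrated baseline-normalised fluorescence ratio, converted to per-well B score | Benchmarks: Low control buffer alone, high control maximal DAMGO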
TRPC6 inhibitor – inhibitors of mouse TRPC6 channel. B-score at 10 µM. AID 2553. Q61143. HEK293-TRPC6, membrane potential dye, ACh-evoked depolarization; active compounds read low. 310,000 tested, 1.1% active;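 active = B-score under library mean minus 3 SD, initial fluorescence not abnormally high, positive integrated signal ratio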;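 note: B-score derived from integrated fluorescence ratio over the kinetic read; more negative B-score means stronger inhibition of depolarization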
TRPC4 spec 2 – second selectivity test of TRPC6 inhibitors: effect on mouse TRPC4; HEK293 TRPC4/MOR, membrane potential dye fluorescence; channel activated by saturating DAMGO dose; shares compounds with TRPC6 inhibitor; inhibition, % at 10 µM; 920 tested, 42% active;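 active = compounds whose fluorescence signal differed from control wells by over 3 SD, either direction, in both duplicate plates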
TRPC4 spec – selectivity of TRPC6 inhibitors: effect on mouse TRPC4 | shares compounds with TRPC6 inhibitor | HEK293 TRPC4/mu-opioid, membrane potential fluorescence | activity change, negative = inhibition, % at 10 µM | 920 tested, 61% active;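 active = rise or fall in signal beyond 3 SD of buffer-only wells in both replicate plates, either sign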;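 note: integrated kinetic ratio of fluorescence range over baseline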
HEK293 MPD ctr 2-1 – second counter-screen for TRPC6 inhibitors: parental HEK293 cells; shares compounds with TRPC6 inhibitor; parental HEK293 membrane potential dye fluorescence; maximal acetylcholine challenge after compound addition; signal change vs control, % at 10 µM; 920 tested, 31% active; AID 2779;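 active = membrane potential signal moving either way by over 3 SD of the maximum-effect control, in both duplicate plates, meaning non-specific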
HEK293 MPD ctr-1 – checks TRPC6 inhibitor effects in parental HEK293 cells; shares compounds with TRPC6 inhibitor; parental HEK293 membrane potential dye fluorescence; membrane potential signal change, % at 10 µM; 920 tested, 60% active;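 active = membrane potential signal shifting up or down by more than 3 SD of buffer-only wells, on both duplicate plates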
HEK293 MPD ctr-2 – checks TRPC6 modulator effects in parental HEK293 cells; shares compounds with TRPC6 inhibitor; membrane potential dye fluorescence; membrane potential signal change, % at 10 µM; 2,400 tested, 51% active; AID 488924;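 active = membrane potential signal moves up or down beyond 5 SD from buffer-only wells, on both duplicate plates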
HEK293 MPD ctr 2-2 – second check of TRPC6 modulator effects in parental HEK293 cells. shares compounds with TRPC6 inhibitor. membrane potential dye fluorescence; after compound, maximal acetylcholine stimulation. inhibition, % at 10 µM. 2,400 tested, 14% active. AID 488926;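 active = membrane potential signal drops by more than 5 SD from the mean control signal, in both duplicate plates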;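 note: plate controls were acetylcholine ECmax control wells for no effect and buffer only wells for full effect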
TRPC4/MOR mod – selectivity of TRPC6 modulators against mouse TRPC4 | shares compounds with TRPC6 inhibitor | HEK293 TRPC4/mu-opioid, membrane potential fluorescence | percent change from control (negative = decrease, positive = increase), % at 10 µM | 2,400 tested, 69% active;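 active = membrane potential signal moved up or down beyond 5 SD of buffer control wells, in both duplicate plates, actives on both sides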;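 note: plate controls were assay buffer wells for no effect and DAMGO maximal-effect wells for full effect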
TRPC4/MOR inh 2 – mouse TRPC4 off-target activity of TRPC6 modulators, second screen; shares compounds with TRPC6 inhibitor; HEK293 TRPC4/mu-opioid, membrane potential dye fluorescence; stimulated with maximal-effect DAMGO; inhibition, % at 10 µM; 2,400 tested, 55% active; AID 488928;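 active = drop in membrane potential signal beyond 5 SD of the control wells in both duplicate plates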;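 note: TRPC4 counter screen for TRPC6 hits run under conditions tuned for TRPC6 not TRPC4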
TRPC6 inh conf – confirmation of mouse TRPC6 inhibitors. shares compounds with TRPC6 inhibitor. HEK293-TRPC6, membrane potential dye, ACh-evoked depolarization. inhibition, % at 10 µM. 3,300 tested, 43% active. AID 488960;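 active = fluorescence ratio falls more than 5 SD below the full-stimulation control mean, in both duplicate runs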;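 note: integrated fluorescence ratio of peak minus minimum over baseline after agonist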
TRPC6 act confirm – mouse TRPC6 activator confirmation. shares compounds with TRPC6 inhibitor. HEK293-TRPC6 membrane potential dye fluorescence, FDSS. activation, % at 10 µM. 2,800 tested, 11% active. AID 488961;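 active = ratio signal rise beyond 5 SD above unstimulated control wells' mean, seen in both duplicate runs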;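 note: plate controls were buffer EC0 wells for no effect and acetylcholine ECmax response for full effect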
* hit, by the source's call; i = inactive; . = no result shown. Compounds with a hit are over-represented: about 2.3% of the library has one in this group of screens.

SMILES	TRPC4 block	TRPC6 act	TRPC4 PAM	TRPC4 agonist	TRPC6 inhibitor	HEK293 MPD ctr-2	HEK293 MPD ctr 2-2	TRPC4/MOR mod	TRPC4/MOR inh 2	TRPC6 inh conf	TRPC6 act confirm	others
COC(C#CCCN(C)C)(c1ccccc1)c1ccccc1	i	i	i	i	-6.5*	i	89%*	14%*	34%*	79%*	.
COc1ccc(-n2cc(CNCCc3nc(C)cc(C)n3)c(-c3ccccc3Cl)n2)cc1	i	i	i	i	i	.	.	.	.	.	.
CCOC(=O)c1c(C)n(C)c2ccc(OC)c(NC(=O)CCN3CCC(Cc4ccccc4)CC3)c12	i	i	i	i	-5.2*	i	i	i	70%*	54%*	i
Cc1cc(C)n2nc(CNS(=O)(=O)c3ccc(CC(C)C)cc3)nc2n1	i	i	i	i	i	.	.	.	.	.	.
COc1cnc(-c2ccccn2)nc1N(C)c1ccccc1	i	i	i	i	-5.9*	-59%*	i	i	28%*	i	i
O=C(CCC1CCCCC1)NCCN1C2=NC[C@@H](Cc3ccccc3)N2C[C@H]1Cc1ccc(O)cc1	i	i	i	i	-5.5*	i	i	i	i	i	i
C=CC[n+]1c(/C=C/c2ccc(OC(C)=O)c(OC)c2)ccc2ccccc21	i	i	i	i	-8*	-301%*	90%*	-57%*	65%*	64%*	i
Cn1c(-c2ccccc2)c(/C=N/NC(=O)c2ccc(O)cc2)c2ccccc21	i	i	i	i	i	.	.	.	.	.	.
Cc1ccc(C(C)C)c(OCC(=O)Nc2ccc3c(c2)nc(CCN2CCCCC2)n3C)c1	i	i	i	i	-6*	i	i	i	78%*	57%*	.
CNC(=O)c1cc2c(=O)n3cc(C)ccc3nc2n(C(C)C)c1=N	i	i	i	i	-7.5*	-157%*	111%*	-48%*	51%*	84%*	i
CC(C)NC(=O)C(Cc1ccccc1)N1C(=O)c2ccccc2C1=O (stereo not drawn)	i	i	i	i	i	.	.	.	.	.	.
Cn1nnnc1SCCNCc1ccccc1OCc1ccccc1Cl	i	i	i	i	-5.5*	122%*	i	24%*	81%*	44%*	.
Cc1cccc(Nc2ncnc3onc(-c4cccc(Cl)c4)c23)c1C	i	i	i	i	i	.	.	.	.	.	.
Cc1cccc(NC(=O)CCNS(=O)(=O)c2ccc(Cl)cc2)c1	i	i	i	i	-5.1*	i	i	i	i	i	i
O=C(CCNC(=O)c1ccc(Cl)cc1)Nc1ccncc1	i	i	i	i	i	.	.	.	.	.	.
COc1ccccc1C(=O)C1CCCN(C(=O)c2cn3cc(Cl)ccc3n2)C1 (stereo not drawn)	i	i	i	i	-8.2*	.	.	.	.	i	i	TRPC4 spec 2=i;TRPC4 spec=0.1%*;HEK293 MPD ctr 2-1=i;HEK293 MPD ctr-1=0.3%*
Cc1cc(C)c(S(=O)(=O)NCc2csc(C)n2)c(C)c1	i	i	i	i	i	.	.	.	.	.	.
O=C(COC(=O)Cc1ccccc1F)NNC(=O)c1ccc([N+](=O)[O-])cc1	i	i	i	i	i	.	.	.	.	.	.
CCN(CC)c1ccc(/C=N/Nc2nc3ccccc3[nH]2)c(O)c1	i	i	i	i	-5.9*	i	i	-29%*	71%*	i	i
O=C(NCC1CCCO1)c1cc2c(=O)[nH]c3ccccc3c2s1 (stereo not drawn)	i	i	i	i	i	.	.	.	.	.	.
CC(C)(C)NC(=O)C(=O)NN=C1CCCCCCCCCCC1	i	i	i	i	i	.	.	.	.	.	.
Cn1c(=O)c2c(O)c(C=Nc3ccc(F)cc3)c(=O)n(C)c2n(C)c1=O	i	i	i	i	-6.6*	-92%*	i	-14%*	i	i	i
O=C(Nc1ccc(S(=O)(=O)Nc2cnc3ccccc3n2)cc1)c1ccccc1Br	i	i	i	i	i	.	.	.	.	.	.
O=C(COc1ccccc1)NCC(=O)N/N=C/c1ccc(O)cc1O	i	i	i	i	i	.	.	.	.	.	.
O=Cc1c(SCCO)nc2ccccn2c1=O	i	i	i	i	i	.	.	.	.	.	.
COC(=O)c1cn(C(=O)c2cccc(Br)c2)c2ccccc12	i	i	i	i	i	.	.	.	.	.	.
CC(CCc1ccccc1)NC(=O)CCC1CCCC1 (stereo not drawn)	i	i	i	i	i	.	.	.	.	.	.
COc1ccc(S(=O)(=O)N2CCN(C(=O)c3ccc(C)o3)CC2)cc1	i	i	i	i	i	.	.	.	.	.	.
CCn1c(=O)c(C(=O)NNC(=O)c2ccccc2Cl)c(O)c2ccccc21	i	i	i	51*	i	.	.	.	.	.	.
Cc1ccc2nc(C)c3c(c2c1)SCC3	i	i	i	i	-5.2*	-170%*	i	-36%*	38%*	i	i

Bioassay records from PubChem BioAssay.
